NALP1 yeast inh – NALP1 inhibition; AID 2071; 280,000 compounds, 0.61% hits; inhibition, % at 10 µM; S. cerevisiae NALP1/ASC/caspase-1 growth, X-gal OD620, 72 h; in the data active = inhibition mostly above about 24%, no sharp cut-off; inactive = mostly below about 32%
VIM-2 inhibitor – blocks Pseudomonas aeruginosa VIM-2 metallo-beta-lactamase; purified VIM-2, nitrocefin hydrolysis, epi-absorbance fluorescence; inhibition, % at 5.6 µM; 290,000 compounds, 0.89% hits; AID 1527;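 active = inhibition above the mean of all tested compounds plus 3 SD, cutoff set per screening run, cut at about 7.5% in these data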;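 also: red hydrolysis product quenches plate fluorescence so inhibitors raise well fluorescence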
IMP-1 inh-1 – blocks Pseudomonas aeruginosa IMP-1 metallo-beta-lactamase. purified IMP-1, nitrocefin hydrolysis, epi-absorbance fluorescence. inhibition, % at 5.6 µM. 290,000 compounds, 0.45% hits. AID 1556;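 active = inhibition above the mean plus 3 SD of all compounds in the same screening run, cut at about 4.5% in these data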
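Test system: recombinant IMP-1 enzyme, purified / Medium: HEPES buffer pH 7.1 with ZnSO4 and Brij 35 / Doses: single dose, 5.6 µM / Times: 25 °C, 15 min preincubation, 25 min reaction / Detection: Epi-absorbance via hydrolysed-nitrocefin quenching of white-plate fluorescence, 480/530 nm, EDTA stop / Evaluation: percent inhibition from optical density relative to buffer-blank wells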
Mot1-301 SUMO – SUMOylation pathway inhibition by Mot1-301 growth rescue. S. cerevisiae Mot1-301 growth rescue, ATP luminescence, 38.5C; percent above DMSO median, 100 means doubled. growth rescue, % at 18.8 µM. 320,000 compounds, 1% hits;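 active = every valid replicate shows activation above 250% relative to neutral control wells; inactive = the rest, any valid replicate at or below 250%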
DNA FID counter – displaces DNA intercalator in HCV helicase counter-screen; inhibition, % at 7.9 µM; 290,000 compounds, 0.17% hits; AID 1845; DNA fluorescent intercalator displacement, fluorescence; in the data active = inhibition above about 37%;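 also: higher means more ethidium bromide displaced from hairpin DNA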
SUMO HTRF inh – inhibitors of human SUMOylation (UBC9); HTRF SUMOylation assay, SAE1/SAE2 + UBC9, in vitro; inhibition, % at 35 µM; 290,000 compounds, 0.36% hits; AID 2006; in the data active = inhibition above about 50%, passing the limit was not always enough
Target sequence (P63279 whole entry, looked up): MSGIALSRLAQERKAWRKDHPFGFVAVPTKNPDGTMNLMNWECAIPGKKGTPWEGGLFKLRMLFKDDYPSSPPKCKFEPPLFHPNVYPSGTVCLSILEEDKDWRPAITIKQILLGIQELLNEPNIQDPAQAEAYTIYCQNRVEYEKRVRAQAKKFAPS
IMP-1 inh-2 – blocks IMP-1 metallo-beta-lactamase in VIM-2 selectivity screen; shares compounds with VIM-2 inhibitor; purified IMP-1, nitrocefin hydrolysis, epi-absorbance fluorescence; inhibition, % at 5.6 µM; 1,300 tested, under 10 active; AID 1856; call rule not given here
VIM-2 FRET inh – counter-screen for VIM-2 inhibitors: epi-absorbance artifacts via FRET; purified VIM-2, CCF2 FRET substrate hydrolysis; shares compounds with VIM-2 inhibitor; inhibition, % at 5.6 µM; 1,300 compounds, 23% hits;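 active = inhibition above the mean of all tested compounds plus 3 SD, cut at about 19% in these data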
TEM-1 inh – blocks E. coli TEM-1 beta-lactamase in VIM-2 selectivity screen; inhibition, % at 5.6 µM; AID 1866; Purified TEM-1, nitrocefin hydrolysis, epi-absorbance fluorescence; shares compounds with VIM-2 inhibitor; 1,300 compounds, 3% hits;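 active = inhibition above that campaign's mean inhibition plus 3 SD, cut at about 0.46% in these data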
Target sequence (P62593 whole entry, looked up): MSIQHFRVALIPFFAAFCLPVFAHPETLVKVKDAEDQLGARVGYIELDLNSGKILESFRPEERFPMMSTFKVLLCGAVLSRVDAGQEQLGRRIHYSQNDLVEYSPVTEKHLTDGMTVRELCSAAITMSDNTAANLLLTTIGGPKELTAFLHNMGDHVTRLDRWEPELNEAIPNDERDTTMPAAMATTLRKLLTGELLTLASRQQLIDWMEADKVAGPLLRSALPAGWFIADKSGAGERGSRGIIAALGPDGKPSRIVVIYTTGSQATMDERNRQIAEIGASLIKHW
VIM-2 confirm 2 – confirmation of P. aeruginosa VIM-2 metallo-beta-lactamase inhibitors; purified VIM-2, nitrocefin hydrolysis, epi-absorbance; 1,300 compounds, 96% hits; inhibition, % at 5.6 µM; shares compounds with VIM-2 inhibitor;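 active = inhibition of the VIM-2 beta-lactamase enzyme above about 11% from the earlier first-round screen, limit read from the data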
Each line names hits and unclear results; the compound was inactive in the other large screens (follow-up assays come after a bar, where shown). The list is not random: actives were taken first. Their share in the collection is about 2.9%.

O=C(COc1ccc2c3c(c(=O)oc2c1)CCC3)NCc1ccncc1	VIM-2 inhibitor 29 | IMP-1 inh-2 inactive | VIM-2 FRET inh inactive | TEM-1 inh inactive | VIM-2 confirm 2 39
Nn1c(SCC(=O)Nc2ccc(OC(F)F)cc2)nnc1-c1ccco1	none (no result: NALP1 yeast inh, VIM-2 inhibitor, IMP-1 inh-1, DNA FID counter, SUMO HTRF inh)
NS(=O)(=O)c1ccc(O)c(NC(=O)c2ccc([N+](=O)[O-])cc2)c1	none
CCCc1cc(=O)oc2c(C)c(OCC(=O)NCCCn3ccnc3)ccc12	VIM-2 inhibitor 16 | IMP-1 inh-2 inactive | VIM-2 FRET inh inactive | TEM-1 inh inactive | VIM-2 confirm 2 27
Cc1cccc(/C=C2/Sc3ccc(C(=O)NCCCN4CCOCC4)cc3NC2=O)c1	VIM-2 inhibitor 18 | IMP-1 inh-2 inactive | VIM-2 FRET inh 23 | TEM-1 inh inactive | VIM-2 confirm 2 12
O=C(NC(=S)NCC1CCCO1)c1ccccc1Br (centres undefined)	VIM-2 inhibitor 28 | IMP-1 inh-2 inactive | VIM-2 FRET inh 52 | TEM-1 inh inactive | VIM-2 confirm 2 36
COc1cc(C(=O)NCCc2ncccc2C)ccc1OC1CCN(C(C)=O)CC1	none
COc1ccc(-c2c[n+]3c4n2CCCCC4=C(c2ccc(Br)cc2)C3)cc1	VIM-2 inhibitor 14 | IMP-1 inh-2 inactive | VIM-2 FRET inh inactive | TEM-1 inh 2.5 | VIM-2 confirm 2 13
CC(C)NS(=O)(=O)c1ccc(OCC(=O)Nc2ccc3c(c2)OCO3)cc1	none
COCc1[nH]nc2c1C(c1ccc(OC)c(OC)c1)C(C#N)=C(N)O2 (centres undefined)	none
COc1ccccc1-n1c(-c2ccccc2)n[nH]c1=S	VIM-2 inhibitor 15 (no result: Mot1-301 SUMO) | IMP-1 inh-2 inactive | VIM-2 FRET inh 46 | TEM-1 inh inactive | VIM-2 confirm 2 26
O=C(O)c1[nH]c2ccc(Br)cc2c1CCN1C(=O)c2cccc([N+](=O)[O-])c2C1=O	VIM-2 inhibitor 61 | IMP-1 inh-2 inactive | VIM-2 FRET inh 79 | TEM-1 inh inactive | VIM-2 confirm 2 68
O=C(CN(CC1CCCO1)C(=O)CNS(=O)(=O)c1ccc(F)cc1)NC1CCCCC1 (centres undefined)	none
COc1ccc2[nH]c(C(=O)O)c(CCN3C(=O)c4ccc(C(=O)O)cc4C3=O)c2c1	VIM-2 inhibitor 71 | IMP-1 inh-2 inactive | VIM-2 FRET inh 84 | TEM-1 inh inactive | VIM-2 confirm 2 75
Cc1c(CC(=O)O)c(=O)oc2c(C)c3occ(-c4ccc(F)cc4)c3cc12	VIM-2 inhibitor 15 | IMP-1 inh-2 inactive | VIM-2 FRET inh inactive | TEM-1 inh inactive | VIM-2 confirm 2 25
COc1cccc(S(=O)(=O)Nc2cccc(C(=O)N3CCCC3)c2)c1	none
O=C(Cc1ccc(NC2=NC3CS(=O)(=O)CC3S2)cc1)NCc1ccccc1 (centres undefined)	none
COc1cc2nc(NCCCN3CCN(C)CC3)n3nc(-c4ccccc4)nc3c2cc1OC	VIM-2 inhibitor 28 | IMP-1 inh-2 inactive | VIM-2 FRET inh inactive | TEM-1 inh inactive | VIM-2 confirm 2 48
O=C(NCc1ccc2[nH]c3c(c2c1)CCCC3)c1ccc(S(=O)(=O)N2CCOCC2)cc1	VIM-2 inhibitor 14 | IMP-1 inh-2 inactive | VIM-2 FRET inh 28 | TEM-1 inh inactive | VIM-2 confirm 2 23
O=C(NCCc1ccccc1)c1nnc(CS(=O)(=O)c2ccccc2)o1	none
COc1cccc(NC(=O)C2CCCN2C(=O)NC2CCCCC2)c1 (centres undefined)	none
Cn1c(N)c(C(=O)COC(=O)c2cc(-c3ccco3)nc3ccccc23)c(=O)n(Cc2ccccc2)c1=O	none

From PubChem
